Data set [1] relates to 3T3-L1. Briefly: Cytotoxicity against mouse 3T3L1 cells assessed as effect on cell viability at 10 uM after 48 hrs by MTT assay. The format is cell-based. The conditions noted are these: 3t3-l1, 48 h. The essentials:
(§1)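 3T3-L1 preadipocytes incubated 48 h with 5, 10, 20 or 40 μM compound; viability read by MTT assay against 0.1% DMSO-treated control cells. Mean ± SD of three independent experiments.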

In data set [2] the test system is 3T3-L1. Put plainly: Reduction in lipid accumulation in mouse 3T3L1 cells at 10 uM by Oil Red O staining-based absorbance method relative to control. The format is functional. In a few lines:
(§2)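 3T3-L1 preadipocytes differentiated to mature adipocytes, then treated with compound (screen at 10 μM; concentration series 10, 20, 40, 80 μM). Lipid stained with Oil Red O, dye extracted and absorbance read at 492 nm; microscopic images also taken. Compared with vehicle; mean ± SD of two independent experiments.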

Data set [3] relates to 3T3-L1. Briefly: Cytotoxicity against mouse 3T3L1 cells assessed as reduction in cell viability at 40 uM after 48 hrs by MTT assay. In kind it is cell-based. The conditions noted are these: 3t3-l1, 48 h. In a few lines:
as §1
Background: Tetrazolium dyes change colour on reduction, which living cells bring about.

Data set [4] deals with T1, Bile acid receptor (Homo sapiens) (UniProt Q96RI1).
T1 sequence (whole entry): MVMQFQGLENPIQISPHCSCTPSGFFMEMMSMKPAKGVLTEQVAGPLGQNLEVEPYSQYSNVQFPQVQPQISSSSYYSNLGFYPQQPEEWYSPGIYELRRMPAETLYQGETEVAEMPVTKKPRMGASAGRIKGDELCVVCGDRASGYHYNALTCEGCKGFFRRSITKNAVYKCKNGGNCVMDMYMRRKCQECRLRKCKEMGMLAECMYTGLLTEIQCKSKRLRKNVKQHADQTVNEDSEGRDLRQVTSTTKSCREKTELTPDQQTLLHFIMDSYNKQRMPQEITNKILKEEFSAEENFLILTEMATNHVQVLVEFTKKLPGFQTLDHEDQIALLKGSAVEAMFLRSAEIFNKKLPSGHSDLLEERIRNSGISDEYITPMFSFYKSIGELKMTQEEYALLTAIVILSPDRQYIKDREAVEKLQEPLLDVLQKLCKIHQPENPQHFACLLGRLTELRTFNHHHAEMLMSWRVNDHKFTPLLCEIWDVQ
Briefly: Transactivation of FXR (unknown origin) at 10 uM by cell-based dual luciferase reporter gene assay. The essentials: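 Cell-based FXR transactivation measured with a dual-luciferase reporter system; cells exposed to 10 μM compound. Mean ± SEM, n = 3.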
A general note: A reporter such as luciferase makes a cellular process visible.

A short description of data set [5]: Hepatotoxicity in human HepG2 cells assessed as reduction in cell viability at 80 uM. In kind it is toxicity, cell-based. The conditions noted are these: hepg2, 80 µM.
For data set [6], the system named is 3T3-L1. Briefly: Reduction in lipid accumulation in mouse 3T3L1 cells at 10 to 80 uM by Oil Red O staining-based microscopic analysis. In kind it is functional, cell-based. The essentials:
as §2

Data set [7] deals with T1, Bile acid receptor (Homo sapiens). Put plainly: Agonist activity against FXR in human HepG2 cells assessed as up-regulation of BSEP mRNA expression at 10 uM by RT-PCR analysis. The format is cell-based. The essentials: (§3)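 HepG2 cells exposed to test agent at 10 μM; mRNA of FXR and FXR-regulated genes SHP, BSEP and SREBP-1c quantified by real-time PCR relative to vehicle. Mean ± SEM, n = 3.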

The subject of data set [8] is 3T3-L1. Briefly: Reduction in lipid accumulation in mouse 3T3L1 cells by Oil Red O staining-based absorbance method. The format is functional, cell-based. In a few lines:
as §2

In data set [9] the target is T1, Bile acid receptor (Homo sapiens). Briefly: Agonist activity against FXR in human HepG2 cells assessed as down regulation of SREBP-1c mRNA expression at 10 uM by RT-PCR analysis. In kind it is cell-based. In a few lines: as §3
For data set [10] the target is unchanged. Briefly: Agonist activity against FXR in human HepG2 cells assessed as up-regulation of SHP mRNA expression at 10 uM by RT-PCR analysis. The format is cell-based. The essentials: as §3
Data set [11] deals with HepG2. Briefly: Induction of cell proliferation in human HepG2 cells at <20 uM. In kind it is functional, cell-based.
Data set [12] has as its system 3T3-L1. Briefly: Reduction in lipid accumulation in mouse 3T3L1 cells at 80 uM by Oil Red O staining-based absorbance method relative to control. In kind it is functional. Set-up: scale not given: the % may be the effect or the level left. In a few lines:
as §2

The test system of data set [13] is HepG2. Put plainly: Up-regulation of FXR mRNA expression in human HepG2 cells at 10 uM by RT-PCR analysis. In kind it is functional, cell-based. In a few lines: as §3
The test system of data set [14] is 3T3-L1. Briefly: Increase in cell viability of mouse 3T3L1 cells at 5 uM after 48 hrs by MTT assay. In kind it is functional, cell-based. The essentials:
as §1

Calls of active or inactive are those of the source. The calls are words filed in the database; no cut-off is given here.

Turning to `COc1ccc(-c2coc3cc(OCc4c(-c5c(Cl)cccc5Cl)noc4C(C)C)ccc3c2=O)cc1`, the Activity entry in data set [1] and in data set [3] was “Non-Toxic” throughout. Moreover, in data set [2], the result was Active.
`CC(C)c1onc(-c2c(Cl)cccc2Cl)c1COc1ccc2c(=O)c(-c3ccc(F)cc3)coc2c1`: the Activity result in [1] and in [3] was “Non-Toxic” throughout.
In the case of `CC(C)c1onc(-c2c(Cl)cccc2Cl)c1COc1ccc2c(=O)c(-c3ccc(O)cc3)coc2c1`, the Activity result in data set [1] is on record as “Non-Toxic”; in data set [3], “Toxic”. The outcome in [2] was Active.
Take `CCNC(=O)c1ccc(-c2coc3cc(OCc4c(-c5c(Cl)cccc5Cl)noc4C(C)C)ccc3c2=O)cc1`: the Activity entry in [1] and in data set [3] was “Non-Toxic” each time. The outcome in data set [2] was Active.
For `CC(C)c1onc(-c2c(Cl)cccc2Cl)c1COc1ccc(/C=C/c2cccc(C(=O)O)c2)c(Cl)c1`, the outcome in data set [4] and in data set [2] was Active. Further, the Activity result in [1] is reported as “Non-Toxic”.
Consider `CC(C)c1onc(-c2c(Cl)cccc2Cl)c1COc1ccc2c(=O)c(-c3ccc(OCC(=O)O)cc3)coc2c1`, for which the Activity entry in data set [1] and in data set [3] was “Non-Toxic” throughout. Further, the outcome in data set [2] was Active.
`CC(C)c1onc(-c2c(Cl)cccc2Cl)c1COc1ccc2c(=O)c(-c3ccc(C(=O)N(C)C)cc3)coc2c1`: the Activity entry is “Non-Toxic” in data set [5]; “Dose-dependent effect” in [8]; more than 50% in data set [12]; “Non-Toxic” in data set [1]; “Non-Toxic” in data set [3]. The outcome in [4], in data set [6], in data set [7], in data set [9], in [10] and in [11] was Active. Also, the outcome in [2] and in data set [13] was Active.
For the compound `CC(C)c1onc(-c2c(Cl)cccc2Cl)c1COc1ccc2c(=O)c(-c3ccc([N+](=O)[O-])cc3)coc2c1`, the Activity entry in data set [1] and in data set [3] was “Non-Toxic” each time. In addition, the outcome in [2] was Active.
Regarding `CC(C)c1onc(-c2c(Cl)cccc2Cl)c1COc1ccc2c(=O)c(-c3ccc(C(=O)O)cc3)coc2c1`, the Activity entry in data set [1] and in data set [3] was “Non-Toxic” in each case. Besides, the outcome in data set [2] was Active.
As to `CNC(=O)c1ccc(-c2coc3cc(OCc4c(-c5c(Cl)cccc5Cl)noc4C(C)C)ccc3c2=O)cc1`, the Activity result in data set [1] and in data set [3] was “Non-Toxic” each time. Further, the result in [2] was Active.
In the case of `COC(=O)c1ccc(-c2coc3cc(OCc4c(-c5c(Cl)cccc5Cl)noc4C(C)C)ccc3c2=O)cc1`, the Activity result in [1] and in [3] was “Non-Toxic” throughout. Besides, the outcome in [2] was Active.
With `CC(C)c1onc(-c2c(Cl)cccc2Cl)c1COc1ccc2c(=O)c(-c3ccc(C(=O)NC4CC4)cc3)coc2c1`, the result in data set [14] and in data set [2] was Active. For the same compound, the Activity entry in [1] and in data set [3] was “Non-Toxic” each time.
As for `CCOC(=O)COc1ccc(-c2coc3cc(OCc4c(-c5c(Cl)cccc5Cl)noc4C(C)C)ccc3c2=O)cc1`, the Activity result in [1] and in data set [3] was “Non-Toxic” each time. Besides, the outcome in data set [2] was Active.
